Results as given in ChEMBL document CHEMBL4251706, “Elimination of HIV-1 Latently Infected Cells by Gnidimacrin and a Selective HDAC Inhibitor” (ACS Med Chem Lett, 2018).
The source made the active and inactive calls. No cut-off for these calls is given here.

How the values were obtained:
[1] = tested on: Human immunodeficiency virus 1; test: Reactivation of latent HIV1 infected in human U1 cells assessed as increase in p24 production after 48 hrs by ELISA relative to vorinostat; assay type: functional
Outline: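 U1 cells at 2x10^5 cells/ml incubated with a range of concentrations at 37 °C for 48 h. Supernatant p24 measured by HIV p24 ELISA. EC50 ± SD derived from 3 independent experiments.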

[2] = Cytotoxicity against human J-Lat (A2) cells assessed as effect on cell viability at 1 uM after 72 hrs by flow cytometric analysis; assay type: cell-based
Outline: (§1)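 J-Lat (A2) cells, 1x10^6 cells/well, incubated with the test agent at 37 °C for 72 h. GFP-expressing cells and percent viable cells measured by flow cytometry. Two independent experiments.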

[3] = tested on: Human immunodeficiency virus 1; test: Reactivation of latent HIV1 infected in human J-Lat A2 cells assessed as increase in GFP positive cells at 1 uM after 72 hrs by flow cytometric analysis; assay type: functional, organism-based; outline: as §1
[4] = Cytotoxicity against human U937 cells assessed as reduction in cell viability after 48 hrs by CellTiter-Glo luminescent cell viability assay; assay type: cell-based, U-937
Outline: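 U937 cells (HIV-1-negative parental line of U1) at 2x10^5 cells/ml exposed to a range of concentrations for 48 h at 37 °C. Viability read by CellTiter-Glo luminescence. CC50 ± SD derived from 3 independent experiments.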

[5] = Cytotoxicity against human Jurkat cells assessed as reduction in cell viability after 72 hrs by CellTiter-Glo luminescent cell viability assay; assay type: cell-based
[6] = Selectivity index, ratio of CC50 for human U937 cells to EC50 for reactivation of latent HIV1 infected in human U1 cells; conditions: U937 cells (CC50) and latent HIV-1 infected U1 cells (EC50)
[7] = tested on: Human immunodeficiency virus 1; test: (§2) Reactivation of latent HIV1 infected in human U1 cells/uninfected U937 cell mixture assessed as reduction in proviral DNA level at 0.57 uM supplemented with fresh medium containing compound every 3 days for 18 days measured post last dose by PCR analysis; assay type: functional, organism-based
Outline: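 U1/U937 (1:4) cultures treated for 18 days with T20 present and refed with compound every 3 days. HIV-1 pol DNA (200 bp) amplified by PCR for 30 cycles, with B2M (779 bp, 25 cycles) as internal control. Products run on 2% agarose gels and densitometry expressed as the treated/DMSO ratio.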

[8] = tested on: Human immunodeficiency virus 1; test: Reactivation of latent HIV1 infected in human U1 cells assessed as increase in p24 production after 48 hrs by ELISA; assay type: functional, organism-based; conditions: Human immunodeficiency virus 1, U1, 48 h; read-out: EC50
[9] = tested on: Human immunodeficiency virus 1; test: Reactivation of latent HIV1 infected in human U1 cells/uninfected U937 cell mixture assessed as increase in p24 production at 0.57 uM supplemented with fresh medium containing compound every 3 days for 18 days and subsequent dosing at day 18 post dose measured on day 21 by ELISA
[10] = tested on: Human immunodeficiency virus 1; test: Synergistic reactivation of latent HIV1 infected in human U1 cells/uninfected U937 cell mixture assessed as increase in p24 production at 26 pM supplemented with fresh medium containing compound every 3 days for 18 days and subsequent dosing at 129 pM at day 18 post dose measured on day 21 in presence of HDAC inhibitor TPyB by ELISA; assay type: functional, organism-based
Outline: (§3)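 U1 and U937 cells mixed 1:4 (1x10^5 cells/ml) with LRA(s) (GM 26 pM, TPyB 0.57 µM) or DMSO, plus T20 1 µg/ml, for 18 days. p24 in supernatant read by ELISA every 3 days, after which medium with compound was renewed and cells reset to 1x10^5/ml. At day 18, part of the cells got GM 129 pM for 72 h and were read on day 21.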

[11] = tested on: Human immunodeficiency virus 1; test: Synergistic reactivation of latent HIV1 infected in human PBMC assessed as reduction in frequency of HIV1 latently infected CD4+ cells at 20 pM preincubated for 6 days followed by PHA-stimulation measured after 48 hrs in presence of HDAC inhibitor TPB by ELISA; assay type: functional
[12] = tested on: Human immunodeficiency virus 1; test: Synergistic reactivation of latent HIV1 infected in human PBMC assessed as reduction in HIV1 DNA at 20 pM after 6 days in presence of HDAC inhibitor TPB by SYBR green dye based RT-PCR analysis relative to control; assay type: functional
PBMC [13] = test: Induction of IFNgamma1 production in human PBMC at 20 pM after 2 days in presence of 0.3 uM HDAC inhibitor SAHA by ELISA (reference value: 25 pg/ml); assay type: cell-based; conditions: 48 h
[14] = tested on: Human immunodeficiency virus 1; test: Synergistic reactivation of latent HIV1 infected in human U1 cells assessed as increase in p24 production after 48 hrs in presenc of HDAC inhibitor TPB by ELISA relative to vorinostat; assay type: functional
[15] = tested on: Human immunodeficiency virus 1; test: Reactivation of latent HIV1 infected in human J-Lat A2 cells assessed as increase in GFP positive cells at 80 pM after 72 hrs by flow cytometric analysis relative to control; assay type: functional
Outline: (§4)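 J-Lat (A2) cells express GFP on latent HIV-1 activation; 1x10^6 cells/well incubated with LRA(s), alone or in pairs (HDAC inhibitor TPB 0.3 µM or TPyB 1.0 µM), at 37 °C for 72 h; GFP+ cell frequency by flow cytometry; two independent experiments, one-tailed t-test.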

PBMC [16] = test: Induction of IFNgamma1 production in human PBMC at 2000 pM after 2 days in presence of 0.3 uM HDAC inhibitor SAHA by ELISA (reference value: 25 pg/ml); assay type: cell-based; conditions: 48 h, 0.002 µM
PBMC [17] = test: Induction of IFNgamma1 production in human PBMC at 2000 pM after 2 days in presence of 1 uM HDAC inhibitor TPB by ELISA (reference value: 27 pg/ml); assay type: cell-based; conditions: 48 h, 0.002 µM
PBMC [18] = test: Induction of IFNgamma1 production in human PBMC at 2000 pM after 2 days by ELISA (reference value: 29 pg/ml); assay type: cell-based; conditions: 48 h, 0.002 µM
PBMC [19] = test: Induction of T-cell activation in human PBMC assessed as increase in CD69 expression at 3 nM measured after 1 day in presence of HDAC inhibitor vorinostat by flow cytometric method; assay type: cell-based; conditions: 24 h, 0.003 µM
[20] = tested on: Human immunodeficiency virus 1; test: Synergistic reactivation of latent HIV1 infected in human J-Lat A2 cells assessed as increase in GFP positive cells after 72 hrs in presence of HDAC inhibitor TPB by flow cytometric analysis relative to control; assay type: functional; outline: as §4
[21] = tested on: Human immunodeficiency virus 1; test: as §2, with “Synergistic reactivation” for “Reactivation”, “26 pM” for “0.57 uM”, “dose in presence of HDAC inhibitor TPyB” for “dose”, “analysis relative to control” for “analysis”; assay type: functional
Outline: (§5)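 Cells from the 18-day U1/U937 (1:4) co-culture with LRA(s) or DMSO plus T20 were tested for proviral DNA by PCR of HIV-1 pol (200 bp, 30 cycles), with B2M (779 bp, 25 cycles) as internal control. Products run on 2% agarose and quantified by densitometry; values are ratios of treated to DMSO.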

PBMC [22] = test: Induction of IFNgamma1 production in human PBMC at 2000 pM after 2 days in presence of 3 uM HDAC inhibitor TPB by ELISA (reference value: 26 pg/ml); assay type: cell-based; conditions: 48 h, 0.002 µM
[23] = tested on: Human immunodeficiency virus 1; test: Ratio of EC50 for reactivation of latent HIV1 infected in human U1 cells to EC50 for synergistic reactivation of latent HIV1 infected in human U1 cells in presence of HDAC inhibitor TPB; assay type: functional
[24] = tested on: Human immunodeficiency virus 1; test: Reactivation of latent HIV1 infected in human U1 cells/uninfected U937 cell mixture assessed as increase in p24 production at 26 pM supplemented with fresh medium containing compound every 3 days for 18 days measured at day 9 post dose by ELISA; assay type: functional, organism-based; outline: as §3
[25] = tested on: Human immunodeficiency virus 1; test: Synergistic reactivation of latent HIV1 infected in human U1 cells/uninfected U937 cell mixture assessed as p24 level at 26 pM supplemented with fresh medium containing compound every 3 days for 18 days measured at day 6 post dose in presence of HDAC inhibitor TPyB by ELISA; assay type: functional; outline: as §3
[26] = tested on: Human immunodeficiency virus 1; test: Synergistic reactivation of latent HIV1 infected in human U1 cells/uninfected U937 cell mixture assessed as increase in p24 production at 26 pM supplemented with fresh medium containing compound every 3 days for 18 days measured at day 6 post dose in presence of HDAC inhibitor TPyB by ELISA; assay type: functional, organism-based; outline: as §3
PBMC [27] = test: Induction of T-cell activation in human PBMC assessed as increase in CD69 expression at 3 nM measured after 1 day in presence of HDAC inhibitor TPyB by flow cytometric method; assay type: cell-based; conditions: 24 h, 0.003 µM
PBMC [28] = test: Induction of IFNgamma1 production in human PBMC at 20 pM after 2 days in presence of 1 uM HDAC inhibitor TPB by ELISA (reference value: 27 pg/ml); assay type: cell-based; conditions: 48 h
[29] = tested on: Human immunodeficiency virus 1; test: Synergistic reactivation of latent HIV1 infected in human U1 cells assessed as increase in p24 production after 48 hrs in presence of HDAC inhibitor TPB by ELISA; assay type: functional, organism-based; conditions: Human immunodeficiency virus 1, U1, 48 h
[30] = Cytotoxicity against human J-Lat (A2) cells assessed as effect on cell viability at 80 pM after 72 hrs by flow cytometric analysis; assay type: cell-based
Outline: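 J-Lat (A2) cells, 1x10^6 cells/well, exposed to LRA(s) at 37 °C for 72 h; percent viable cells read by flow cytometry, two independent experiments.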

[31] = tested on: Human immunodeficiency virus 1; test: Reactivation of latent HIV1 infected in human U1 cells/uninfected U937 cell mixture assessed as p24 level at 26 pM supplemented with fresh medium containing compound every 3 days for 18 days measured at day 18 post dose by ELISA; assay type: functional; outline: as §3
PBMC [32] = test: Induction of IFNgamma1 production in human PBMC at 20 pM after 2 days in presence of 3 uM HDAC inhibitor TPB by ELISA (reference value: 26 pg/ml); assay type: cell-based; conditions: 48 h
PBMC [33] = test: Induction of IFNgamma1 production in human PBMC at 20 pM after 2 days by ELISA (reference value: 29 pg/ml); assay type: cell-based; conditions: 48 h
[34] = tested on: Human immunodeficiency virus 1; test: Reactivation of latent HIV1 infected in human U1 cells/uninfected U937 cell mixture assessed as increase in p24 production at 26 pM supplemented with fresh medium containing compound every 3 days for 18 days and subsequent dosing at 129 pM at day 18 post dose measured on day 21 by ELISA; assay type: functional, organism-based; outline: as §3
[35] = tested on: Human immunodeficiency virus 1; test: Reactivation of latent HIV1 infected in human U1 cells/uninfected U937 cell mixture assessed as reduction in proviral DNA level at 26 pM supplemented with fresh medium containing compound every 3 days for 18 days measured post last dose by PCR analysis; assay type: functional, organism-based; outline: as §5

With CC(=O)Nc1ccc(C(=O)Nc2nc(-c3cccs3)ccc2N)cc1 the “fold change (FC)” value [1] was 1.3, the Activity [2] was “Non-Toxic” and the Activity [3] was “Active”. The CC50 at 48 h [4] was 47.3 µM, the CC50 at 72 h [5] was 44.3 µM and the selectivity ratio [6] was 8.2. The Activity [7] was “Active”, the EC50 [8] was 5700 nM and the Activity [9] was “Active”.

With C=C(C)[C@@]12C[C@@H](COC(=O)c3ccccc3)[C@@]34OC5(O[C@@H]1[C@@H]3[C@@H]1O[C@]1(CO)[C@@H](O)[C@@]1(O)[C@H]4[C@H]([C@H](C)[C@@H]1OC(=O)c1ccccc1)[C@H](C)CCCCCC[C@H]5O)O2 [GNIDIMACRIN] the Activity [10] was “inactive”, the “fold change (FC)” value [11] was over 3 and the “fold change (FC)” value [12] was 1.8. The Activity (PBMC [13]) was 30 pg/mL, the “fold change (FC)” value [14] was 13.8 and the Activity [15] was over 5%. The “fold change (FC)” value [1] was 12.3, the Activity (PBMC [16]) was 39 pg/mL and the Activity (PBMC [17]) was 47 pg/mL. For the same compound, the CC50 at 48 h [4] was 4.2 to 4.8 µM, the Activity (PBMC [18]) was 164 pg/mL and the Activity (PBMC [19]) was “Toxic”. The Activity [20] was 21%, the “fold change (FC)” value [21] was 10 and the Activity (PBMC [22]) was 42 pg/mL. The “Ratio EC50” value [23] was over 3, the CC50 at 72 h [5] was 5.3 µM and the Activity [24] was “Active”. The Activity [25] was 12 pg/mL, the Activity [26] was “Active” and the Activity (PBMC [27]) was “Toxic”. For the same compound, the Activity (PBMC [28]) was 34 pg/mL, the selectivity ratio [6] was 260000 to 750000 and the EC50 [29] was 5.6 pM. For the same compound, the Activity [30] was “Non-Toxic”, the Activity [31] was 49 pg/mL and the Activity (PBMC [32]) was 32 pg/mL. For the same compound, the Activity (PBMC [33]) was 35 pg/mL, the Activity [34] was “inactive” and the EC50 [8] was 0.018 nM. The Activity [35] was “Active”.
